Calls of active or inactive are those of the source. How the calls were made is not given here.
What was measured:
Type in all cases: functional, organism-based
Acinetobacter baumannii = test: Antibacterial activity against Acinetobacter baumannii ATCC 19606 after 24 hrs; conditions: ATCC 19606 = CIP 70.34 = JCM 6841
Procedure, shortened: (§1)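 Stagnant liquid-culture proliferation assay at 37°C in broth cation-adjusted with 25 mg/L Ca²⁺ and 12.5 mg/L Mg²⁺, with compounds stamped into the wells. […] OD600 turbidity was read at 6–8 h (K. pneumoniae, E. cloacae, P. aeruginosa) or 24 h (A. baumannii). EC50 came from non-linear regression, averaged in log form over replicates.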

Enterobacter cloacae = test: Antibacterial activity against Enterobacter cloacae subsp. cloacae ATCC 13047 after 6 to 8 hrs; procedure, shortened: as §1
Klebsiella pneumoniae = test: Antibacterial activity against Klebsiella pneumoniae ATCC 13883 after 6 to 8 hrs; procedure, shortened: as §1
Pseudomonas aeruginosa = test: Antibacterial activity against Pseudomonas aeruginosa ATCC 10145 after 6 to 8 hrs; procedure, shortened: as §1

Row | SMILES | Activity (Acinetobacter baumannii) | Activity (Enterobacter cloacae) | Activity (Klebsiella pneumoniae) | Activity (Pseudomonas aeruginosa)
1 | O=S(=O)(Nc1ccc2oc(-c3ccc(NS(=O)(=O)c4ccc5ncsc5c4)cc3)nc2c1)c1ccc2scnc2c1 | inactive | inactive | inactive | inactive
2 | O=[N+]([O-])c1ccccc1S(=O)(=O)Nc1ccc(-c2nc3cc(NS(=O)(=O)c4ccccc4[N+](=O)[O-])ccc3o2)cc1 | inactive | inactive | inactive | inactive
3 | O=S(=O)(Nc1ccc(-c2nc3cc(NS(=O)(=O)c4cccc(Br)c4)ccc3o2)cc1)c1cccc(Br)c1 | inactive | inactive | inactive | inactive
4 | O=C(O)c1ccc(S(=O)(=O)Nc2ccc(-c3nc4cc(NS(=O)(=O)c5ccc(C(=O)O)cc5)ccc4o3)cc2)cc1 | inactive | inactive | inactive | inactive
5 | O=S(=O)(Nc1ccc(-c2nc3cc(NS(=O)(=O)c4cccc(Cl)c4)ccc3o2)cc1)c1cccc(Cl)c1 | inactive | inactive | inactive | inactive
6 | Cc1cccc(S(=O)(=O)Nc2ccc(-c3nc4cc(NS(=O)(=O)c5cccc(C)c5)ccc4o3)cc2)c1 | inactive | inactive | inactive | inactive
7 | O=S(=O)(Nc1ccc(-c2nc3cc(NS(=O)(=O)c4cccs4)ccc3o2)cc1)c1cccs1 | inactive | inactive | inactive | inactive
8 | Cc1ccccc1S(=O)(=O)Nc1ccc(-c2nc3cc(NS(=O)(=O)c4ccccc4C)ccc3o2)cc1 | inactive | inactive | inactive | inactive
9 | O=[N+]([O-])c1cccc(S(=O)(=O)Nc2ccc(-c3nc4cc(NS(=O)(=O)c5cccc([N+](=O)[O-])c5)ccc4o3)cc2)c1 | inactive | inactive | inactive | inactive
10 | O=S(=O)(Nc1ccc(-c2nc3cc(NS(=O)(=O)c4ccccc4F)ccc3o2)cc1)c1ccccc1F | inactive | inactive | inactive | inactive
11 | O=S(=O)(Nc1ccc(-c2nc3cc(NS(=O)(=O)c4cccc(O)c4)ccc3o2)cc1)c1cccc(O)c1 | inactive | inactive | inactive | inactive
12 | COC(=O)c1cccc(S(=O)(=O)Nc2ccc(-c3nc4cc(NS(=O)(=O)c5cccc(C(=O)OC)c5)ccc4o3)cc2)c1 | inactive | inactive | inactive | inactive
13 | O=S(=O)(Nc1ccc(-c2nc3cc(NS(=O)(=O)c4ccc(O)cc4)ccc3o2)cc1)c1ccc(O)cc1 | Active | Active | Active | Active
14 | COc1cccc(S(=O)(=O)Nc2ccc(-c3nc4cc(NS(=O)(=O)c5cccc(OC)c5)ccc4o3)cc2)c1 | inactive | inactive | inactive | inactive
15 | N#Cc1ccc(S(=O)(=O)Nc2ccc(-c3nc4cc(NS(=O)(=O)c5ccc(C#N)cc5)ccc4o3)cc2)cc1 | inactive | inactive | inactive | inactive
16 | Cc1ccc(S(=O)(=O)Nc2ccc(-c3nc4ccc(NS(=O)(=O)c5ccc(C)cc5)cc4[nH]3)cc2)cc1 | inactive | inactive | inactive | inactive
17 | O=S(=O)(Nc1ccc(-c2nc3cc(NS(=O)(=O)c4ccc(Br)cc4)ccc3o2)cc1)c1ccc(Br)cc1 | inactive | inactive | inactive | inactive
